# Data from ChEMBL document CHEMBL1154742, “Modular synthesis and in vitro and in vivo antimalarial assessment of C-10 pyrrole mannich base derivatives of artemisinin” (J Med Chem, 2010).
# Tested on: Plasmodium falciparum
# Experiment: Antimalarial activity against chloroquine-sensitive Plasmodium falciparum 3D7 assessed as growth inhibition by [3H]hypoxanthine incorporation assay
# Format: functional, organism-based
# Settings: not given
# How it was run: (§1)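 Asynchronous P. falciparum culture (65-75% rings, 0.5% parasitemia) at 2.5% final hematocrit, with triplicate 3-fold drug dilutions (10.0 to 0.0041 μg/mL) in RPMI 1640 with 0.5% Albumax II, glucose, L-glutamine and 5 μM hypoxanthine. DMSO was ≤0.01% final. After 24 h at 37 °C in 5% CO2, [3H]hypoxanthine (0.2 μCi/well) was added for a further 24 h. Plates were frozen and harvested, incorporation counted by scintillation, and IC50 obtained by curve fitting.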
row,Compound,IC50
1,C[C@H]1[C@H](c2ccc(CN3CCCCC3)[nH]2)O[C@@H]2O[C@@]3(C)CC[C@H]4[C@H](C)CC[C@@H]1[C@@]24OO3,59.4 nM
2,CC(C)N1CCN(Cc2ccc([C@@H]3O[C@@H]4O[C@@]5(C)CC[C@H]6[C@H](C)CC[C@@H]([C@H]3C)[C@@]46OO5)n2C)CC1,5.1 nM
3,C[C@H]1[C@H](c2ccc(CN3CCCC3)[nH]2)O[C@@H]2O[C@@]3(C)CC[C@H]4[C@H](C)CC[C@@H]1[C@@]24OO3,16.9 nM
4,C[C@H]1[C@H](c2ccc(CN3CCCCC3)n2C)O[C@@H]2O[C@@]3(C)CC[C@H]4[C@H](C)CC[C@@H]1[C@@]24OO3,6.1 nM
5,C[C@H]1[C@H](c2ccc(CN3CCOCC3)[nH]2)O[C@@H]2O[C@@]3(C)CC[C@H]4[C@H](C)CC[C@@H]1[C@@]24OO3,2.5 nM
6,C[C@H]1[C@H](c2ccc(CN3CCS(=O)(=O)CC3)n2C)O[C@@H]2O[C@@]3(C)CC[C@H]4[C@H](C)CC[C@@H]1[C@@]24OO3,2.2 nM
7,C[C@H]1[C@H](c2ccc(CN3CCN(C)CC3)[nH]2)O[C@@H]2O[C@@]3(C)CC[C@H]4[C@H](C)CC[C@@H]1[C@@]24OO3,6.5 nM
8,C[C@H]1[C@H](c2ccc(CN3CCCC3)n2C)O[C@@H]2O[C@@]3(C)CC[C@H]4[C@H](C)CC[C@@H]1[C@@]24OO3,3.7 nM
9,C[C@H]1[C@H](c2ccc(CN3CCC(N4CCCC4)CC3)n2C)O[C@@H]2O[C@@]3(C)CC[C@H]4[C@H](C)CC[C@@H]1[C@@]24OO3,2.5 nM
10,C[C@H]1[C@H](c2ccc[nH]2)O[C@@H]2O[C@@]3(C)CC[C@H]4[C@H](C)CC[C@@H]1[C@@]24OO3,7.4 nM
11,C[C@H]1[C@H](c2ccc(CN3CCSCC3)n2C)O[C@@H]2O[C@@]3(C)CC[C@H]4[C@H](C)CC[C@@H]1[C@@]24OO3,7.2 nM

# Tested on: Plasmodium berghei
# Experiment: Antimalarial activity against Plasmodium berghei ANKA infected NMRI mice (Mus musculus) assessed as reduction of parasitemia at 10 mg/kg, intraperitoneally 4 consecutive doses for 3 days measured on day 4 by FACS analysis
# Settings: ip
row,Compound,inhibition in vivo at 10 mg/kg
1,C[C@H]1[C@H](c2ccc(CN3CCN(C)CC3)[nH]2)O[C@@H]2O[C@@]3(C)CC[C@H]4[C@H](C)CC[C@@H]1[C@@]24OO3,98%

# Tested on: Plasmodium berghei
# Experiment: Antimalarial activity against Plasmodium berghei ANKA infected NMRI mice (Mus musculus) assessed as mean survival time at 10 mg/kg, intraperitoneally 4 consecutive doses for 3 days measured on day 4 by FACS analysis
# Settings: route intraperitoneal
row,Compound,MSD
1,C[C@H]1[C@H](c2ccc(CN3CCN(C)CC3)[nH]2)O[C@@H]2O[C@@]3(C)CC[C@H]4[C@H](C)CC[C@@H]1[C@@]24OO3,7 days

# Tested on: Plasmodium falciparum
# Experiment: Antimalarial activity against chloroquine-resistant Plasmodium falciparum K1 (Thailand) assessed as growth inhibition by [3H]hypoxanthine incorporation assay relative to artemisinin
# Format: functional
# Settings: not given
row,Compound,Ratio IC50
1,CC(C)N1CCN(Cc2ccc([C@@H]3O[C@@H]4O[C@@]5(C)CC[C@H]6[C@H](C)CC[C@@H]([C@H]3C)[C@@]46OO5)n2C)CC1,0.99
2,C[C@H]1[C@H](c2ccc(CN3CCOCC3)[nH]2)O[C@@H]2O[C@@]3(C)CC[C@H]4[C@H](C)CC[C@@H]1[C@@]24OO3,2.56
3,C[C@H]1[C@H](c2ccc(CN3CCS(=O)(=O)CC3)n2C)O[C@@H]2O[C@@]3(C)CC[C@H]4[C@H](C)CC[C@@H]1[C@@]24OO3,2.3
4,C[C@H]1[C@H](c2ccc(CN3CCN(C)CC3)[nH]2)O[C@@H]2O[C@@]3(C)CC[C@H]4[C@H](C)CC[C@@H]1[C@@]24OO3,1.64
5,C[C@H]1[C@H](c2ccc(CN3CCC(N4CCCC4)CC3)n2C)O[C@@H]2O[C@@]3(C)CC[C@H]4[C@H](C)CC[C@@H]1[C@@]24OO3,1.12

# Tested on: Plasmodium berghei
# Experiment: Antimalarial activity against Plasmodium berghei ANKA infected NMRI mice (Mus musculus) assessed as reduction of parasitemia treated perorally for 3 days measured on day 4
# Format: functional
# Settings: po
Compound,ED50,ED90
C[C@H]1[C@H](c2ccc(CN3CCOCC3)[nH]2)O[C@@H]2O[C@@]3(C)CC[C@H]4[C@H](C)CC[C@@H]1[C@@]24OO3,2.11 mg/kg,4.3 mg/kg

# Tested on: not listed separately
# Experiment: Therapeutic index, ratio of IC50 for human KB cells to IC50 for Plasmodium falciparum 3D7
# Format: cell-based
# Settings: KB cells (cytotoxicity) versus Plasmodium falciparum 3D7, read-out: TI
row,Compound,selectivity ratio
1,C[C@H]1[C@H](c2ccc(CN3CCCCC3)[nH]2)O[C@@H]2O[C@@]3(C)CC[C@H]4[C@H](C)CC[C@@H]1[C@@]24OO3,2410
2,C[C@H]1[C@H](c2ccc(CN3CCCC3)[nH]2)O[C@@H]2O[C@@]3(C)CC[C@H]4[C@H](C)CC[C@@H]1[C@@]24OO3,2780
3,C[C@H]1[C@H](c2ccc(CN3CCCCC3)n2C)O[C@@H]2O[C@@]3(C)CC[C@H]4[C@H](C)CC[C@@H]1[C@@]24OO3,6430
4,C[C@H]1[C@H](c2ccc(CN3CCOCC3)[nH]2)O[C@@H]2O[C@@]3(C)CC[C@H]4[C@H](C)CC[C@@H]1[C@@]24OO3,22600
5,C[C@H]1[C@H](c2ccc(CN3CCS(=O)(=O)CC3)n2C)O[C@@H]2O[C@@]3(C)CC[C@H]4[C@H](C)CC[C@@H]1[C@@]24OO3,31100
6,C[C@H]1[C@H](c2ccc(CN3CCN(C)CC3)[nH]2)O[C@@H]2O[C@@]3(C)CC[C@H]4[C@H](C)CC[C@@H]1[C@@]24OO3,13100
7,C[C@H]1[C@H](c2ccc(CN3CCCC3)n2C)O[C@@H]2O[C@@]3(C)CC[C@H]4[C@H](C)CC[C@@H]1[C@@]24OO3,11400
8,C[C@H]1[C@H](c2ccc[nH]2)O[C@@H]2O[C@@]3(C)CC[C@H]4[C@H](C)CC[C@@H]1[C@@]24OO3,8450
9,C[C@H]1[C@H](c2ccc(CN3CCSCC3)n2C)O[C@@H]2O[C@@]3(C)CC[C@H]4[C@H](C)CC[C@@H]1[C@@]24OO3,19100

# Tested on: KB
# Experiment: Cytotoxicity against human KB cells after 72 hrs by alamar blue assay
# Format: cell-based
# Settings: not given
# How it was run: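 KB cells seeded at 4 × 10^4 cells/mL in RPMI 1640 with 10% heat-inactivated fetal calf serum and grown 24 h at 37 °C in 5% CO2. Compound dilution series added in triplicate for 72 h, with podophyllotoxin as positive control. AlamarBlue added for 2-4 h; fluorescence read at ex 530/em 585 nm and IC50 obtained by curve fitting.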
row,Compound,IC50
1,C[C@H]1[C@H](c2ccc(CN3CCCCC3)[nH]2)O[C@@H]2O[C@@]3(C)CC[C@H]4[C@H](C)CC[C@@H]1[C@@]24OO3,143000 nM
2,C[C@H]1[C@H](c2ccc(CN3CCCC3)[nH]2)O[C@@H]2O[C@@]3(C)CC[C@H]4[C@H](C)CC[C@@H]1[C@@]24OO3,47000 nM
3,C[C@H]1[C@H](c2ccc(CN3CCCCC3)n2C)O[C@@H]2O[C@@]3(C)CC[C@H]4[C@H](C)CC[C@@H]1[C@@]24OO3,39200 nM
4,C[C@H]1[C@H](c2ccc(CN3CCOCC3)[nH]2)O[C@@H]2O[C@@]3(C)CC[C@H]4[C@H](C)CC[C@@H]1[C@@]24OO3,56500 nM
5,C[C@H]1[C@H](c2ccc(CN3CCS(=O)(=O)CC3)n2C)O[C@@H]2O[C@@]3(C)CC[C@H]4[C@H](C)CC[C@@H]1[C@@]24OO3,68300 nM
6,C[C@H]1[C@H](c2ccc(CN3CCN(C)CC3)[nH]2)O[C@@H]2O[C@@]3(C)CC[C@H]4[C@H](C)CC[C@@H]1[C@@]24OO3,85200 nM
7,C[C@H]1[C@H](c2ccc(CN3CCCC3)n2C)O[C@@H]2O[C@@]3(C)CC[C@H]4[C@H](C)CC[C@@H]1[C@@]24OO3,42200 nM
8,C[C@H]1[C@H](c2ccc[nH]2)O[C@@H]2O[C@@]3(C)CC[C@H]4[C@H](C)CC[C@@H]1[C@@]24OO3,62500 nM
9,C[C@H]1[C@H](c2ccc(CN3CCSCC3)n2C)O[C@@H]2O[C@@]3(C)CC[C@H]4[C@H](C)CC[C@@H]1[C@@]24OO3,138000 nM

# Tested on: Plasmodium falciparum
# Experiment: Antimalarial activity against chloroquine-resistant Plasmodium falciparum K1 (Thailand) assessed as growth inhibition by [3H]hypoxanthine incorporation assay
# Format: functional, organism-based
# Settings: not given
# How it was run: as §1
row,Compound,IC50
1,CC(C)N1CCN(Cc2ccc([C@@H]3O[C@@H]4O[C@@]5(C)CC[C@H]6[C@H](C)CC[C@@H]([C@H]3C)[C@@]46OO5)n2C)CC1,8.3 nM
2,C[C@H]1[C@H](c2ccc(CN3CCOCC3)[nH]2)O[C@@H]2O[C@@]3(C)CC[C@H]4[C@H](C)CC[C@@H]1[C@@]24OO3,3.2 nM
3,C[C@H]1[C@H](c2ccc(CN3CCS(=O)(=O)CC3)n2C)O[C@@H]2O[C@@]3(C)CC[C@H]4[C@H](C)CC[C@@H]1[C@@]24OO3,3.57 nM
4,C[C@H]1[C@H](c2ccc(CN3CCN(C)CC3)[nH]2)O[C@@H]2O[C@@]3(C)CC[C@H]4[C@H](C)CC[C@@H]1[C@@]24OO3,5 nM
5,C[C@H]1[C@H](c2ccc(CN3CCC(N4CCCC4)CC3)n2C)O[C@@H]2O[C@@]3(C)CC[C@H]4[C@H](C)CC[C@@H]1[C@@]24OO3,7.3 nM

# Tested on: Plasmodium falciparum
# Experiment: Antimalarial activity against chloroquine-sensitive Plasmodium falciparum 3D7 assessed as growth inhibition by [3H]hypoxanthine incorporation assay relative to artemisinin
# Format: functional
# Settings: not given
row,Compound,Ratio IC50
1,C[C@H]1[C@H](c2ccc(CN3CCCCC3)[nH]2)O[C@@H]2O[C@@]3(C)CC[C@H]4[C@H](C)CC[C@@H]1[C@@]24OO3,0.22
2,CC(C)N1CCN(Cc2ccc([C@@H]3O[C@@H]4O[C@@]5(C)CC[C@H]6[C@H](C)CC[C@@H]([C@H]3C)[C@@]46OO5)n2C)CC1,2.51
3,C[C@H]1[C@H](c2ccc(CN3CCCC3)[nH]2)O[C@@H]2O[C@@]3(C)CC[C@H]4[C@H](C)CC[C@@H]1[C@@]24OO3,0.76
4,C[C@H]1[C@H](c2ccc(CN3CCCCC3)n2C)O[C@@H]2O[C@@]3(C)CC[C@H]4[C@H](C)CC[C@@H]1[C@@]24OO3,2.1
5,C[C@H]1[C@H](c2ccc(CN3CCOCC3)[nH]2)O[C@@H]2O[C@@]3(C)CC[C@H]4[C@H](C)CC[C@@H]1[C@@]24OO3,2.84
6,C[C@H]1[C@H](c2ccc(CN3CCS(=O)(=O)CC3)n2C)O[C@@H]2O[C@@]3(C)CC[C@H]4[C@H](C)CC[C@@H]1[C@@]24OO3,5.82
7,C[C@H]1[C@H](c2ccc(CN3CCN(C)CC3)[nH]2)O[C@@H]2O[C@@]3(C)CC[C@H]4[C@H](C)CC[C@@H]1[C@@]24OO3,1.97
8,C[C@H]1[C@H](c2ccc(CN3CCCC3)n2C)O[C@@H]2O[C@@]3(C)CC[C@H]4[C@H](C)CC[C@@H]1[C@@]24OO3,3.46
9,C[C@H]1[C@H](c2ccc(CN3CCC(N4CCCC4)CC3)n2C)O[C@@H]2O[C@@]3(C)CC[C@H]4[C@H](C)CC[C@@H]1[C@@]24OO3,5.12
10,C[C@H]1[C@H](c2ccc[nH]2)O[C@@H]2O[C@@]3(C)CC[C@H]4[C@H](C)CC[C@@H]1[C@@]24OO3,1.73
11,C[C@H]1[C@H](c2ccc(CN3CCSCC3)n2C)O[C@@H]2O[C@@]3(C)CC[C@H]4[C@H](C)CC[C@@H]1[C@@]24OO3,1.78

# Tested on: Plasmodium berghei
# Experiment: Antimalarial activity against Plasmodium berghei ANKA infected Swiss CD1 mice (Mus musculus) assessed as reduction of parasitemia at 30 mg/kg, perorally administered after 3 hrs of infection for 3 days measured on day 4 relative to control
# Format: functional
# Settings: route oral
# How it was run: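 Male Swiss CD-1 mice (20 g) infected iv with 4 × 10^6 P. berghei ANKA-infected red cells on day 0, in groups of five. Compound was given orally in standard suspending vehicle (carboxymethylcellulose, benzyl alcohol, Tween 80, saline), 3 × 30 mg/kg, starting 3 h post-infection, once daily. Parasitemia was counted on Giemsa-stained smears on day 4 and expressed as % inhibition versus the untreated group mean.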
row,Compound,inhibition in vivo at 30 mg/kg
1,C[C@H]1[C@H](c2ccc(CN3CCOCC3)[nH]2)O[C@@H]2O[C@@]3(C)CC[C@H]4[C@H](C)CC[C@@H]1[C@@]24OO3,100%
2,C[C@H]1[C@H](c2ccc(CN3CCN(C)CC3)[nH]2)O[C@@H]2O[C@@]3(C)CC[C@H]4[C@H](C)CC[C@@H]1[C@@]24OO3,97.7%
